Source: ChEMBL document CHEMBL4043303, “Development of Novel Melanocortin Receptor Agonists Based on the Cyclic Peptide Framework of Sunflower Trypsin Inhibitor-1” (J Med Chem, 2018)
Activity calls are given as the source filed them. The rule behind the calls is not given here.

Key:
[1] = molecular target: T1, Melanocortin receptor 5 (Homo sapiens, UniProt P33032); test: Displacement of [125I]-NDP-alpha-MSH from human MC5R LBD expressed in HEK293 cell membranes incubated for 16 to 23 hrs in dark by scintillation proximity assay; parameters: concentration or dose not given beside the values; conditions: concentration not given here
[2] = molecular target: T2, Melanocortin receptor 4 (Homo sapiens, UniProt P32245); test: Agonist activity at human MC4R expressed in high doxycyclin-treated HEK293 cell membranes assessed as increase in cAMP production after 15 mins by HTRF method; format: functional, cell-based
Method in brief: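 T-REx-293 cells stably expressing doxycycline-inducible human MC1R, MC3R or MC4R; expression induced 24 h with 0.1 ng/mL (low) or 10 ng/mL (high, MC4R only) doxycycline. 1000 cells/well in HBSS, 20 mM HEPES pH 7.4, 0.1% BSA, 1 mM IBMX; stimulated at 37 °C. Time-resolved FRET cAMP read-out normalized to NDP-α-MSH maximum.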

[3] = molecular target: T3, Melanocortin receptor 3 (Homo sapiens, UniProt P41968); test: Agonist activity at human MC3R expressed in low doxycyclin-treated HEK293 cell membranes assessed as increase in cAMP production up to 100 uM after 45 mins by HTRF method; format: functional, cell-based
Method in brief: (§1)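 Stable T-REx-293 clones (Zeocin-selected, human receptor cDNA in pcDNA4/TO), receptor expression induced with 0.1 ng/mL doxycycline for 24 h. 1000 cells/well in HBSS with Ca2+/Mg2+, 20 mM HEPES pH 7.4, 0.1% BSA. Stimulation for 45 min at 37 °C with 1 mM IBMX. cAMP read by LANCE HTRF (665/615 nm).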

[4] = molecular target: T4, Melanocyte-stimulating hormone receptor (Homo sapiens, UniProt Q01726); test: Displacement of [125I]-NDP-alpha-MSH from human MC1R LBD expressed in HEK293 cell membranes up to 1 uM incubated for 16 to 23 hrs in dark by scintillation proximity assay
[5] = Solubility of the compound in water at 1 mM; format: physicochemical; conditions: buffer, 1000 µM
[6] = molecular target: T2, Melanocortin receptor 4; test: Agonist activity at human MC4R expressed in low doxycyclin-treated HEK293 cell membranes assessed as increase in cAMP production up to 100 uM after 45 mins by HTRF method; format: functional, cell-based; method in brief: as §1
[7] = molecular target: T2, Melanocortin receptor 4; test: Displacement of [125I]-NDP-alpha-MSH from human MC4R LBD expressed in HEK293 cell membranes up to 100 uM incubated for 16 to 23 hrs in dark by scintillation proximity assay
[8] = molecular target: T4, Melanocyte-stimulating hormone receptor; test: Agonist activity at human MC1R expressed in low doxycyclin-treated HEK293 cell membranes assessed as increase in cAMP production after 45 mins by HTRF method; format: functional, cell-based
[9] = molecular target: T3, Melanocortin receptor 3; test: Displacement of [125I]-NDP-alpha-MSH from human MC3R LBD expressed in HEK293 cell membranes incubated for 16 to 23 hrs in dark by scintillation proximity assay; parameters: concentration or dose not given beside the values; conditions: concentration not given here
[10] = molecular target: T2, Melanocortin receptor 4; test: Agonist activity at human MC4R expressed in high doxycyclin-treated HEK293 cell membranes assessed as increase in cAMP production up to 100 uM after 15 mins by HTRF method; format: functional, cell-based
Method in brief: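 Stable T-REx-293 clone expressing human MC4R, induced with 10 ng/mL doxycycline for 24 h. 1000 cells/well in HBSS/20 mM HEPES pH 7.4/0.1% BSA. Stimulation for 15 min at 37 °C with 1 mM IBMX. LANCE HTRF cAMP read-out.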

[11] = molecular target: T3, Melanocortin receptor 3; test: Displacement of [125I]-NDP-alpha-MSH from human MC3R LBD expressed in HEK293 cell membranes up to 100 uM incubated for 16 to 23 hrs in dark by scintillation proximity assay
[12] = molecular target: T4, Melanocyte-stimulating hormone receptor; test: Agonist activity at human MC1R expressed in low doxycyclin-treated HEK293 cell membranes assessed as increase in cAMP production up to 100 uM after 45 mins by HTRF method; format: functional, cell-based; method in brief: as §1
[13] = molecular target: T4, Melanocyte-stimulating hormone receptor; test: Displacement of [125I]-NDP-alpha-MSH from human MC1R LBD expressed in HEK293 cell membranes up to 100 uM incubated for 16 to 23 hrs in dark by scintillation proximity assay
[14] = molecular target: T1, Melanocortin receptor 5; test: Displacement of [125I]-NDP-alpha-MSH from human MC5R LBD expressed in HEK293 cell membranes up to 100 uM incubated for 16 to 23 hrs in dark by scintillation proximity assay

T3 sequence (P41968 whole entry): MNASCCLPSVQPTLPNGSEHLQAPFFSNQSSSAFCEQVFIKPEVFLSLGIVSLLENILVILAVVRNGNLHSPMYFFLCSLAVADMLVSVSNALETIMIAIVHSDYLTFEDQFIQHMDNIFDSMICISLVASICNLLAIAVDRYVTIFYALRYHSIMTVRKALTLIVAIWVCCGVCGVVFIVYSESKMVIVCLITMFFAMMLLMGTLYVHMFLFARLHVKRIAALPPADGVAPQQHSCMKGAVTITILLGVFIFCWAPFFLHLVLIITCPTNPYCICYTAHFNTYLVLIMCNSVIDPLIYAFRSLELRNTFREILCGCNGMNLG
T2 sequence (P32245 whole entry): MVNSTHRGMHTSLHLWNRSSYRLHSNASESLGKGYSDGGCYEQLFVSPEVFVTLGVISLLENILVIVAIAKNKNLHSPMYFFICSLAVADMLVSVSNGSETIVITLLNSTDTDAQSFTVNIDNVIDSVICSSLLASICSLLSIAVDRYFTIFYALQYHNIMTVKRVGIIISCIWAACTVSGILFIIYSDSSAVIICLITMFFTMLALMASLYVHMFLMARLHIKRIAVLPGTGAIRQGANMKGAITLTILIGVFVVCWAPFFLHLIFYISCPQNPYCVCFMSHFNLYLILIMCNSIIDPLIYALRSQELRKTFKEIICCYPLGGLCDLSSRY
T4 sequence (Q01726 whole entry, looked up, the tested form may be a part): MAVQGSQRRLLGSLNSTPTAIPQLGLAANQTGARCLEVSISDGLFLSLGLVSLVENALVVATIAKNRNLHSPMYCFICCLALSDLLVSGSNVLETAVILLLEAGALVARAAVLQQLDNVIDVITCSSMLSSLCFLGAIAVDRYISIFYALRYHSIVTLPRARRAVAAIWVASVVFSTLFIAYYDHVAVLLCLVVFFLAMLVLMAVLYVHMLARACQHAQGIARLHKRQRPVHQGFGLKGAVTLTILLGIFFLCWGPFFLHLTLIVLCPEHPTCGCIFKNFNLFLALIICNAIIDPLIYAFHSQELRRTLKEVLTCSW
T1 sequence (P33032 whole entry, the tested form may be a part): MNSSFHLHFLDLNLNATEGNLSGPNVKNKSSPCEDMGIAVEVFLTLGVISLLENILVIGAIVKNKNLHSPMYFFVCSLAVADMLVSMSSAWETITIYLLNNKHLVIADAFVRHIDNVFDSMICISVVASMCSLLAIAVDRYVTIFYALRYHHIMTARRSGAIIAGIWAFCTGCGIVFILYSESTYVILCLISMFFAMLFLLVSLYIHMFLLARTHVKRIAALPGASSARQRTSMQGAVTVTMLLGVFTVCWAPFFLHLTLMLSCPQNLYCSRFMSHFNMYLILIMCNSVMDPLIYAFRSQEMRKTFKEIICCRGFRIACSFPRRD

inhibition [1] [%] | Activity [2] [%] | Activity [3] | inhibition [4] | solubility [5] | Activity [6] | inhibition [7] | Activity [8] [%] | inhibition [9] [%] | Activity [10] | inhibition [11] | Activity [12] | inhibition [13] | inhibition [14] | SMILES
100 | 100 | inactive | inactive | Soluble | inactive | inactive | 100 | 100 | – | – | – | – | – | CC[C@H](C)[C@@H]1NC(=O)[C@@H]2CCCN2C(=O)[C@H](Cc2c[nH]c3ccccc23)NC(=O)[C@H](CCCNC(=N)N)NC(=O)[C@H](Cc2ccccc2)NC(=O)[C@H](Cc2cnc[nH]2)NC(=O)[C@H]([C@@H](C)O)NC(=O)[C@@H]2CSSC[C@H](NC1=O)C(=O)N[C@@H](Cc1ccccc1)C(=O)N1CCC[C@H]1C(=O)N[C@@H](CC(=O)O)C(=O)NCC(=O)N[C@@H](CCCNC(=N)N)C(=O)N2
– | – | inactive | – | Soluble | inactive | inactive | – | – | inactive | inactive | inactive | inactive | inactive | CC[C@H](C)[C@@H]1NC(=O)[C@@H]2CCCN2C(=O)[C@@H]2CCCN2C(=O)[C@H]([C@@H](C)CC)NC(=O)[C@H](CO)NC(=O)[C@H](CCCCN)NC(=O)[C@H]([C@@H](C)O)NC(=O)[C@@H]2CSSC[C@H](NC1=O)C(=O)N[C@@H](Cc1ccccc1)C(=O)N1CCC[C@H]1C(=O)N[C@@H](CC(=O)O)C(=O)NCC(=O)N[C@@H](CCCNC(=N)N)C(=O)N2
